Screening results (PubChem BioAssay)
TPT1 inhibitor: Candida albicans TPT1 enzyme inhibitors, primary screen, biochemical, fluorescence polarization | tRNA 2'-phosphotransferase TPT1 (Candida albicans SC5314) | recombinant caTPT1, FP RNA substrate dephosphorylation | inhibition, % at 5 µM | 300,000 compounds, 0.81% hits;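 active = inhibition above the mean of all tested compounds plus 3 SD, set per screening campaign, cut at about 24% in these data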
Rpn11 block: Rpn11 (PSMD14) deubiquitinase inhibitors, primary screen, biochemical, fluorescence polarization, uHTS; 360,000 compounds, 0.59% hits; calls only at 20 µM; human 26S proteasome, Ub4-pepOG fluorescence polarization; 20S core pre-blocked with epoxomicin; 26S proteasome non-ATPase regulatory subunit 14 (Homo sapiens), O00487;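 active = inhibition at 20 µM, scaled to each plate's controls, above about 33%, limit read from the data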
HNF4A DNA FP: change in binding of human HNF4A to DNA, primary screen, biochemical, fluorescence polarization, FITC-DNA; Hepatocyte nuclear factor 4-alpha (Homo sapiens), P41235; 1 h; activity change, % at 10 µM; 360,000 compounds, 0.3% hits; AID 1224865, 2016; in the data active = activity change above about 30%, passing the limit was not always enough
CRFBP-R2 agonist: agonists of CRF-BP/CRF-R2 complex, primary screen, cell-based, HEK293, calcium dye fluorescence, uHTS. activation, % at 13.2 µM. calcium dye fluorescence (FLIPR); percent of saturating CRF peptide response. 350,000 compounds, 0.46% hits. AID 588473, 2011. CRF-binding protein / CRF receptor 2 complex (human);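 active = activation of at least 50%, plus an integration ratio under a set limit after plate pattern correction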
CSN deneddyl inh: inhibitors of CSN-mediated cullin deneddylation, primary screen, biochemical, fluorescence polarization, uHTS. inhibition, % at 12.5 µM. COP9 signalosome complex subunit 5 (Homo sapiens), Q92905. 360,000 compounds, 0.38% hits. Purified CSN, SCF-Nedd8-OG deneddylation;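 active = pattern-corrected inhibition above about 35%, with an unprinted fluorescence ratio check between 0.5 and 1.5, limit read from the data, passing the limit was not always enough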
Target sequence (Q92905 whole entry, looked up, one chain of several): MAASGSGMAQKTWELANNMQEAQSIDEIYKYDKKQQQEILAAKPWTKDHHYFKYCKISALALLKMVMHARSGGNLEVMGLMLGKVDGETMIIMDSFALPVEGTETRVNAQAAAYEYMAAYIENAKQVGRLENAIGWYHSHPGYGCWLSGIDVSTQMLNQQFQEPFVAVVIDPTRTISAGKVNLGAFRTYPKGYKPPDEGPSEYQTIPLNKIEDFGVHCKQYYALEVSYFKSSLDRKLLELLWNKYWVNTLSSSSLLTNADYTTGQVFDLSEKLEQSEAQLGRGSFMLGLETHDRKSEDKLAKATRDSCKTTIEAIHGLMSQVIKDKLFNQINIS
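Detection – fluorescence polarization · System – HEK293T-derived human Csn5 enzyme · Controls – substrate-only high control, full reaction low control · Timing – 90 min, room temperature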
CRFR2-BP antag: antagonists of CRF-BP/CRF-R2 complex, primary screen, cell-based, HEK293, calcium dye fluorescence, uHTS; CRF-induced calcium fluorescence; inhibition, % at 11.8 µM; 350,000 compounds, 0.59% hits; AID 588475, 2011;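 active = inhibition of the ligand-induced calcium signal above about 50% at the single tested concentration, limit read from the data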
Hits are given with their value; – = inactive; · = no result shown; + = active, no number. Rows were chosen to be rich in hits. Some 2.3% of all compounds tested hit in one or more screens of this group.

SMILES	TPT1 inhibitor	Rpn11 block	HNF4A DNA FP	CRFBP-R2 agonist	CSN deneddyl inh	CRFR2-BP antag
CCOC(=O)c1ccc(NC(=S)NCc2cccnc2)cc1	–	–	–	–	–	–
O=C(CC(c1ccccc1)c1ccccc1O)NCc1ccccc1Cl (stereo not given)	–	–	–	–	–	67
Cc1ccc(S(=O)(=O)N2CC(O)C[C@H]2C(=O)OCC(=O)c2ccccc2)cc1 (stereo not given in full)	–	–	–	–	–	–
O=C(O)c1ccccc1NC(=O)C(Cc1ccccc1)N1C(=O)c2ccccc2C1=O (stereo not given)	–	–	–	–	–	–
Cc1cc(C)c2nc(NC(=O)c3ccc4c(=O)n5c(nc4c3)CCCCC5)sc2c1	–	–	–	–	–	59
CN(C)CCCNC(=O)c1ccccc1Oc1ccccc1	–	–	–	–	–	59
CN(C)Cc1c(O)ccc2cc(-c3nc4ccccc4n3C)c(=O)oc12	–	–	–	–	–	–
CN1C(=O)/C(=C/c2cccc(Cl)c2)Sc2ccc(C(=O)N3CCOCC3)cc21	–	–	–	–	–	–
Cc1cccc(Cn2ncc(Cl)c(Cl)c2=O)c1	–	–	–	–	–	–
CC1CCCC(C)N1C(=O)COC(=O)COc1ccc(C#N)cc1 (stereo not given)	·	–	–	–	–	72
O=C(Nc1scc(-c2ccc(Br)cc2)c1C(=O)O)c1ccccc1F	–	–	–	–	–	56
O=C(Nc1cccc(Cl)c1)c1cccc(Oc2ccc([N+](=O)[O-])cc2Cl)c1	–	–	–	–	–	–
COC(=O)CN1C(c2ccc(Cl)cc2)=Nc2ccc(Cl)cc2C1c1ccccc1 (stereo not given)	–	–	–	–	–	65
O=C(c1ccc2c(c1)OCO2)N1CCN(c2ccccc2F)CC1	–	–	–	–	–	–
Cc1cccc(C)c1NC(=O)Cc1cccs1	–	–	–	–	–	78
CCC(=O)Nc1nc(C)c(Oc2ccccc2)c(=O)[nH]1	–	–	–	–	104.7	–
CCC1(c2ccc(F)cc2)NC(=O)N(CC(=O)c2cc(C)n(C3CC3)c2C)C1=O (stereo not given)	–	–	–	66	–	–
COc1ccc(N2CCN(c3ccc(C(N)=O)cc3[N+](=O)[O-])CC2)cc1	–	–	–	–	75	–
CCCN1C(=O)c2ccccc2NC1c1ccc(OC)c(CSc2ccccn2)c1 (stereo not given)	–	–	–	–	–	50
Cc1[nH]n(-c2ccccc2)c(=O)c1/C=N/N1C(=O)c2cccc3cccc(c23)C1=O	–	–	–	62	–	–
CC1=CC(C)(C(Cl)(Cl)Cl)C(C)=CC1=NO (stereo not given)	·	–	–	–	–	57
S=c1[nH]c2ccccc2n2c(=S)[nH]nc12	–	–	–	–	–	55
O=S(=O)(NCC1(N2CCOCC2)CCCCC1)c1ccc(Cl)cc1C(F)(F)F	–	–	–	56	–	–
CCC1CCCCN1Cc1ccc(OC)c(C)c1 (stereo not given)	–	–	–	65	–	–
COc1ccccc1Cc1c(-c2ccc(Cl)cc2)nc2c(Cl)cc(C(F)(F)F)cn12	·	·	–	·	–	·
SMILES	TPT1 inhibitor	Rpn11 block	HNF4A DNA FP	CRFBP-R2 agonist	CSN deneddyl inh	CRFR2-BP antag
COc1ccc2nc(Nc3nc(CSc4nnnn4-c4ccccc4)cc(=O)[nH]3)nc(C)c2c1	–	–	–	–	–	–
CC1(C)CC(NC(=O)C(F)(F)F)CC(C)(C)N1OC(=O)c1ccco1	–	–	–	–	–	–
CCOC(=O)c1cn2nc(Oc3ccc(NC(C)=O)cc3)ccc2n1	–	–	–	–	–	–
CCN(c1ccccc1)c1nc(C#N)nc(N(CC)c2ccccc2)n1	–	–	–	–	–	82.7
CCOC(=O)c1[nH]c(C)c(C(=O)Nc2ccc(C)c(F)c2)c1C	–	–	–	–	–	–
CCCC(=NCC(=O)O)C1=C(O)C(C(=O)OC)C(C)(C)CC1=O (stereo not given)	–	–	–	–	–	61.2
S=C1Cc2ccccc2N1	·	–	–	–	39	–
N#Cc1cccc(NC(=O)Nc2cccs2)c1	–	–	–	–	–	108
O=C(c1cccs1)N1CCc2ccccc2C1	–	–	–	–	–	–
CCOc1ccccc1NC(=O)C1CCCN1C(=O)OCc1ccccc1 (stereo not given)	–	–	–	–	–	–
N#Cc1ccc(S(=O)(=O)N2CCN(C(=O)[C@@H]3CCCN3C(=O)c3cccs3)CC2)cc1	·	–	–	–	–	79
O=C(O)c1cnc(-c2ccccc2)nc1Sc1cccc(Cl)c1	–	–	–	–	–	–
CC(C)N1CCc2c(sc(NC(=O)CCc3ccccc3)c2C(N)=O)C1	–	–	–	62	–	–
COC(=O)c1cn(-c2ccccc2)nc1-c1ccc(OC)cc1	–	–	–	–	–	–
Cc1ccccc1C(=O)Nc1scc(-c2ccc(Br)cc2)c1C(=O)O	–	–	–	–	–	68
S=C1SCN(Cc2cccnc2)CN1Cc1cccnc1	–	–	–	101	–	–
Cc1c(Cl)cccc1NC(=O)NNC(=O)CCc1ccccc1	–	–	–	–	–	–
COc1ccc2c(CN3CCOCC3)cc(=O)oc2c1	·	–	–	·	–	·
CCN(CC)CCOC(=O)c1ccc(NC(=O)CCCN2C(=O)S/C(=C/c3ccc(OC)cc3)C2=S)cc1	–	+	–	–	–	–
O=C(Cn1c(=O)n(Cc2ccco2)c(=O)c2c3c(sc21)CCCCC3)c1ccccc1	–	–	–	–	38	–
O=C(O)CC12CC3CC(C1)CC(n1ncc(NCC4CCCO4)c(Cl)c1=O)(C3)C2 (stereo not given)	–	–	–	–	–	–
CC(C)C1OC2(C)OC(=N)C1(C#N)C(C#N)(C#N)C2c1ccccc1 (stereo not given)	–	–	–	62	–	–
COc1cc(C=Nc2cccc(C)c2)c(O)c([N+](=O)[O-])c1	–	+	–	–	–	–
C=CCNC(=O)CSc1nc2cc(C(=O)OCC)ccc2n1CC	–	–	–	–	–	–
COc1ccc(CCN2C(=O)CC(NCc3ccc4c(c3)OCO4)C2=O)cc1OC (stereo not given)	–	–	–	–	–	–
